Article PMC6720533 (Biomolecules & Therapeutics, 2019)

Legend:
SRPK1 = SRPK1 (Homo sapiens, UniProt Q96SB4); assay: Kinase activity screening; type: biochemical; conditions: FX-9 at 2.5 μM, ATP at Km (10 μM)
Outline: (§1)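 Radiometric kinase-panel screen of 58 human kinases, measuring substrate phosphorylation. […] Activity is given as % of the mean positive-control kinase activity (100%). Below 30% counts as a strong hit, 30–70% as a partial hit, and above 70% as no hit.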

EphB4 = EphB4 (Homo sapiens, UniProt P54760); assay: Kinase activity screening; type: biochemical; conditions: FX-9 at 2.5 μM, ATP at Km (10 μM)
Outline: (§2)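 Radiometric substrate-phosphorylation screen covering a panel of 58 human kinases run by a contract service. […] Activity is given as a percentage of mean activity in positive control samples (100%). Values <30% were scored strong hits, 30–70% partial hits and >70% no hit.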

CEM cells [1] = assay: Cell morphology, May Grünwald Giemsa staining; type: cell-based, human; conditions: 2.5 μM, 48 h
EphA5 = EphA5 (Homo sapiens, UniProt P54756); assay: Kinase activity screening; type: biochemical; conditions: FX-9 at 2.5 μM, ATP at Km (10 μM)
Chain of EphA5 (P54756 25-1037): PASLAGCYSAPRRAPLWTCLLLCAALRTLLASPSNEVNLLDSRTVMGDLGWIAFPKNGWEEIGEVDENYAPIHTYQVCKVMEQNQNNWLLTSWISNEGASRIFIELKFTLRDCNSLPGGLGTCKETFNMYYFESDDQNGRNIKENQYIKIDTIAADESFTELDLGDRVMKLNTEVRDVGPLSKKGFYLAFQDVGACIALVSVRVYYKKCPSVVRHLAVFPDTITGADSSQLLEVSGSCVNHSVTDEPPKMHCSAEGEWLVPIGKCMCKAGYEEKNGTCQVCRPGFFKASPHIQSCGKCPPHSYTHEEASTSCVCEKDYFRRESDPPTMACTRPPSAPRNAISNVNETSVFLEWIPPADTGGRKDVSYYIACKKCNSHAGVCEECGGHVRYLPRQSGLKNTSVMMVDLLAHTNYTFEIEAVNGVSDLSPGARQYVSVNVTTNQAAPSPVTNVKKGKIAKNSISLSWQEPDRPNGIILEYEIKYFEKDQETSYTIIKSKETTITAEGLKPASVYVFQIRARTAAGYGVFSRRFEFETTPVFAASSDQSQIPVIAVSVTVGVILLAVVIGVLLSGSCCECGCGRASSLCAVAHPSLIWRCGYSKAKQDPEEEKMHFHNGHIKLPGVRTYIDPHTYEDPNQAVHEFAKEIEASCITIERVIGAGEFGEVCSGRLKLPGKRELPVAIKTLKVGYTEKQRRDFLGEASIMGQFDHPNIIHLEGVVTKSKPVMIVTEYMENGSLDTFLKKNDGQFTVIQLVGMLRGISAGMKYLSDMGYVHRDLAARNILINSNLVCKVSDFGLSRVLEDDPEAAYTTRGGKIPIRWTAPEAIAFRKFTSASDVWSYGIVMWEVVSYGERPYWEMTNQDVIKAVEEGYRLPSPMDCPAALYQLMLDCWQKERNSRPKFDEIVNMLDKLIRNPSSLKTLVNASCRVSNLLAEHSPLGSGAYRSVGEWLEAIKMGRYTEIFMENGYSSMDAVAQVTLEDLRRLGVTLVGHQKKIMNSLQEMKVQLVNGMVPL
Outline: as §2

PI3 Kinase (p110a/p85a) = PI3 Kinase (p110a/p85a) (Homo sapiens, UniProt P42336); assay: Kinase activity screening; type: biochemical; conditions: FX-9 at 2.5 μM, ATP at Km (200 μM)
Outline: as §2

CDK6/cyclinD3 = CDK6/cyclinD3 (Homo sapiens, UniProt Q00534); assay: Kinase activity screening; type: biochemical; conditions: FX-9 at 2.5 μM, ATP at Km (200 μM)
Outline: as §2

SEM cells [2] = assay: Proliferation, viable cell count by trypan blue exclusion; type: cell-based, human; conditions: 72 h
Outline: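 Human B-ALL (SEM, RS4;11) and T-ALL (Jurkat, CEM) lines were grown with 10% heat-inactivated FBS and penicillin/streptomycin at 37°C, 5% CO2. Cells took test compound at 0.1–5.0 μM (methods: 0.5–5.0 μM) or DMSO for up to 72 h. Viable cells were counted by trypan blue exclusion and expressed relative to control (100%). IC50 came from three separate experiments, each in triplicate.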

Jurkat cells = assay: WST-1 metabolic activity assay; type: cell-based; conditions: Homo sapiens, 72 h, read-out: metabolic activity
Outline: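 Test compound came from a 10 mM DMSO stock. Cells were seeded at 5×10^4/well in triplicate with 5 or 10 μM final compound; controls got matched DMSO. After 72 h at 37°C, 5% CO2, WST-1 was added for a further 3 h. Absorbance was read at 450 nm (reference 620 nm), and metabolic activity given as % of DMSO control.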

IRAK4 = IRAK4 (Homo sapiens, UniProt Q9NWZ3); assay: Kinase activity screening; type: biochemical; conditions: FX-9 at 2.5 μM, ATP at Km (200 μM)
Chain of IRAK4 (Q9NWZ3 whole entry): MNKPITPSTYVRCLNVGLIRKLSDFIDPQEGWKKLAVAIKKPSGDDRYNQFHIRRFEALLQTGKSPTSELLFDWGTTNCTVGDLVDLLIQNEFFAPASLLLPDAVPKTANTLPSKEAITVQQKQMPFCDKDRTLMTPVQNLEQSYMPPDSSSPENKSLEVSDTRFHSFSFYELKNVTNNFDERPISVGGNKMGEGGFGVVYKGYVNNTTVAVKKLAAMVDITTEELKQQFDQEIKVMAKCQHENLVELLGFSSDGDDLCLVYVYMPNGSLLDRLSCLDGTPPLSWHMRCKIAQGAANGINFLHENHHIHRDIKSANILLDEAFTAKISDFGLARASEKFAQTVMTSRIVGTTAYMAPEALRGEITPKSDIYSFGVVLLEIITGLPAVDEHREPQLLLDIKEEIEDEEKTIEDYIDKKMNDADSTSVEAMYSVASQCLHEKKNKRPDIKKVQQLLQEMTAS
Outline: as §2

ROCK-I = ROCK-I (Homo sapiens, UniProt Q13464); assay: Kinase activity screening; type: biochemical; conditions: FX-9 at 2.5 μM, ATP at Km (70 μM)
Outline: as §1

Pim-1 = Pim-1 (Homo sapiens, UniProt P11309); assay: Kinase activity screening; type: biochemical; conditions: FX-9 at 2.5 μM, ATP at Km (90 μM)
Outline: as §1

PI3 Kinase (p110b/p85a) = PI3 Kinase (p110b/p85a) (Homo sapiens, UniProt P42338); assay: Kinase activity screening; type: biochemical; conditions: FX-9 at 2.5 μM, ATP at Km (200 μM)
Chain of PI3 Kinase (p110b/p85a) (P42338 whole entry): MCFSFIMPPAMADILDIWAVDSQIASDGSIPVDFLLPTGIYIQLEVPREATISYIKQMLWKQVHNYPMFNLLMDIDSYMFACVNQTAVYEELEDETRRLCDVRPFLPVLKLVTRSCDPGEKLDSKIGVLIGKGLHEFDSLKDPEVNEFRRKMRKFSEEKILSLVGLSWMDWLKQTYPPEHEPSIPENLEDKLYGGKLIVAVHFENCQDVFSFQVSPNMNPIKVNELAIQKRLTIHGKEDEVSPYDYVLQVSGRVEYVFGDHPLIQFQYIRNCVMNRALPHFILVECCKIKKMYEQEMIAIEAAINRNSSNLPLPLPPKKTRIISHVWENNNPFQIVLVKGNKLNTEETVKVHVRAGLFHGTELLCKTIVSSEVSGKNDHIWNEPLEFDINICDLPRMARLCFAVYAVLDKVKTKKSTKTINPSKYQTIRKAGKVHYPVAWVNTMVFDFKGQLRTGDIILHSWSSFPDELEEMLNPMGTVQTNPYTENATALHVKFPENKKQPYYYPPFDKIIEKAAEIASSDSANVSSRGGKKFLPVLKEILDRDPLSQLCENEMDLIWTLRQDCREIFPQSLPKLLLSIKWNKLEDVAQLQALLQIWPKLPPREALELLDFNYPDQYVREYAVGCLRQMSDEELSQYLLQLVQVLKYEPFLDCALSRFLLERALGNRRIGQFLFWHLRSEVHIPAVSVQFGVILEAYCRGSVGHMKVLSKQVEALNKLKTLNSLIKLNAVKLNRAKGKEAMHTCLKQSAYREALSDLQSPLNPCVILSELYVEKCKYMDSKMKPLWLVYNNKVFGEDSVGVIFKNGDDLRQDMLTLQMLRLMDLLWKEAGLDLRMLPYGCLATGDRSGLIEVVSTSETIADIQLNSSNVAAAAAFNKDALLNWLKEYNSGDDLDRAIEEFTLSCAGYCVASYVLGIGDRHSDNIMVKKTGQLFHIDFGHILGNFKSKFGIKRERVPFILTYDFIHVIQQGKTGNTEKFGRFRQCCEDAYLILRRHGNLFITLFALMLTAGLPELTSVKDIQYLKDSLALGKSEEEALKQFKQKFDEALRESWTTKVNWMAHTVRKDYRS
Chain of PI3 Kinase (p110b/p85a) (P27986 whole entry partner): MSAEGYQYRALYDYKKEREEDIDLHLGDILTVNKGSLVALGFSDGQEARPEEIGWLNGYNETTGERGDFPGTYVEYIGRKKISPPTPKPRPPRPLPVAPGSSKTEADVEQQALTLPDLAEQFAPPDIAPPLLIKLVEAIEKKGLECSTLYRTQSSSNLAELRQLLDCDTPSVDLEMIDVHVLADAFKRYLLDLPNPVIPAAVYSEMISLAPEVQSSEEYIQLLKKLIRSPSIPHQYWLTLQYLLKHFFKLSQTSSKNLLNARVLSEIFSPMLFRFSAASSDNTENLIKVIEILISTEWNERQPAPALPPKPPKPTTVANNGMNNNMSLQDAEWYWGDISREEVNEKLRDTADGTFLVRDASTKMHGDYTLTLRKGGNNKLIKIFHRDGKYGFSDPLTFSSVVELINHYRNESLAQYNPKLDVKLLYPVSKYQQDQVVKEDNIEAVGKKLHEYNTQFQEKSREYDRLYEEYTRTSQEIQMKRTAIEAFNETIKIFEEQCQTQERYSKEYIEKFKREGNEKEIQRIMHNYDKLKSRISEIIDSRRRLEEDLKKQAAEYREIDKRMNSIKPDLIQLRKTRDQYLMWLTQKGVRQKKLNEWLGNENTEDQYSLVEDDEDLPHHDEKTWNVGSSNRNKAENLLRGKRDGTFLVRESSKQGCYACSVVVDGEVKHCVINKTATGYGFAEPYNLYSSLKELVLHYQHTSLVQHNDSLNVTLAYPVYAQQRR
Outline: as §2

SEM cells [3] = assay: Apoptosis, Annexin V FITC / propidium iodide flow cytometry; type: cell-based, human; conditions: 5 μM, 72 h, DMSO 7.4%
JAK2 = JAK2 (Homo sapiens, UniProt O60674); assay: Kinase activity screening; type: biochemical; conditions: FX-9 at 2.5 μM, ATP at Km (45 μM)
Outline: as §2

GSK3β = GSK3β (Homo sapiens, UniProt P49841); assay: Kinase activity screening; type: biochemical; conditions: FX-9 at 2.5 μM, ATP at Km (15 μM)
Outline: as §2

PDGFRβ = PDGFRβ (Homo sapiens, UniProt P09619); assay: Kinase activity screening; type: biochemical; conditions: FX-9 at 2.5 μM, ATP at Km (200 μM)
Outline: as §2

CK1γ1 = CK1γ1 (Homo sapiens, UniProt Q9HCP0); assay: Kinase activity screening; type: biochemical; conditions: FX-9 at 2.5 μM, ATP at Km (15 μM)
Chain of CK1γ1 (Q9HCP0 whole entry): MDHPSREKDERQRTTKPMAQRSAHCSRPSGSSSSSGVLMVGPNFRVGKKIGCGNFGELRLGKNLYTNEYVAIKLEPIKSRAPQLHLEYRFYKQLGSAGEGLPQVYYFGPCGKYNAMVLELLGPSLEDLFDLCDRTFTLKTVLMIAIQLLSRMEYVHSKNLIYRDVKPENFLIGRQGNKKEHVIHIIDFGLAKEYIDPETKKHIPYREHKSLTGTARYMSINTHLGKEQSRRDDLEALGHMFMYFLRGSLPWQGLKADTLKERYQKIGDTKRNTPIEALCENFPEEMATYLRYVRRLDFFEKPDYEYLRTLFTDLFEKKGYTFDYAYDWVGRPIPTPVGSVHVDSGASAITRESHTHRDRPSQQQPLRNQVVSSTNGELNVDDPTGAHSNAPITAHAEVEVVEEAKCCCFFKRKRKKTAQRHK
Outline: as §2

Rse = Rse (Homo sapiens, UniProt Q06418); assay: Kinase activity screening; type: biochemical; conditions: FX-9 at 2.5 μM, ATP at Km (45 μM)
Chain of Rse (Q06418 41-890): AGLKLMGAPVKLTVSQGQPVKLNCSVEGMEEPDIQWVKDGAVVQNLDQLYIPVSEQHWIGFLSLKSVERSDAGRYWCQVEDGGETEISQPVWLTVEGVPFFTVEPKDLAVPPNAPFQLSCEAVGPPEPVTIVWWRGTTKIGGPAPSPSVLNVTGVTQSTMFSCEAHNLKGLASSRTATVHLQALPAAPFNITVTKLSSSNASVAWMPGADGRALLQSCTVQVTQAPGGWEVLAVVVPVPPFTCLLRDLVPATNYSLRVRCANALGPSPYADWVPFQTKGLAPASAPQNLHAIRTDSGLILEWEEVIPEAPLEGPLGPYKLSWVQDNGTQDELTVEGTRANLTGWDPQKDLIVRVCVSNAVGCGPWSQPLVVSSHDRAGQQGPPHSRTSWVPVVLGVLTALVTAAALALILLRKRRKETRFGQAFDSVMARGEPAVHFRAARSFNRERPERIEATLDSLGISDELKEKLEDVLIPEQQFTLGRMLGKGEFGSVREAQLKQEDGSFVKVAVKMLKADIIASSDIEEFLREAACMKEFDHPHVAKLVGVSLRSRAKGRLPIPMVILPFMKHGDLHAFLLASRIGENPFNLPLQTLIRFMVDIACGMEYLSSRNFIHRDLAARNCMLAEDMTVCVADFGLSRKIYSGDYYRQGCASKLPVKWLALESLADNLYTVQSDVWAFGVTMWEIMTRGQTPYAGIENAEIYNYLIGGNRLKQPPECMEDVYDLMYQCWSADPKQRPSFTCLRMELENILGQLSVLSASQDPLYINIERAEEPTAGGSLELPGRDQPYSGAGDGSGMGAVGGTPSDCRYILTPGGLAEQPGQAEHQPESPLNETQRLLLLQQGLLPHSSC
Outline: as §1

Fyn = Fyn (Homo sapiens, UniProt P06241); assay: Kinase activity screening; type: biochemical; conditions: FX-9 at 2.5 μM, ATP at Km (70 μM)
Outline: as §2

PRAK = PRAK (Homo sapiens, UniProt Q8IW41); assay: Kinase activity screening; type: biochemical; conditions: FX-9 at 2.5 μM, ATP at Km (15 μM)
Chain of PRAK (Q8IW41 whole entry): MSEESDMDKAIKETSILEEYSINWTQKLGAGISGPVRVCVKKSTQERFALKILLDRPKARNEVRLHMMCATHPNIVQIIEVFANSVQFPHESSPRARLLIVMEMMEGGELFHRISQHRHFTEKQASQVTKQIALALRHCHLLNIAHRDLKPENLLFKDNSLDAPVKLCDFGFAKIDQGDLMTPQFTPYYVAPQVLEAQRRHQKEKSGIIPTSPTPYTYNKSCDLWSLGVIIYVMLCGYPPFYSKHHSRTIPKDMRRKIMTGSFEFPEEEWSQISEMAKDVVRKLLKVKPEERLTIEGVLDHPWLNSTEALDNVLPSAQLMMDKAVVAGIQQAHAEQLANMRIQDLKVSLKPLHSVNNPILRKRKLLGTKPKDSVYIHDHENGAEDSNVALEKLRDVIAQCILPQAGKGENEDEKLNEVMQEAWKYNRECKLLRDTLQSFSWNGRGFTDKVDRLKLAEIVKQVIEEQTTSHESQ
Outline: as §1

CEM cells [4] = assay: Apoptosis, Annexin V FITC / propidium iodide flow cytometry; type: cell-based, human; conditions: 5 μM, 72 h, DMSO 7.3%
RS4;11 cells = assay: Cell morphology, May Grünwald Giemsa staining; type: cell-based, human; conditions: 48 h

Kinase activity (% control) (SRPK1): 94 % control | Kinase activity (% control) (EphB4): 83 % control | Kinase activity (% control) (EphA5): 98 % control | Kinase activity (% control) (PI3 Kinase (p110a/p85a)): 101 % control | Kinase activity (% control) (CDK6/cyclinD3): 103 % control | Kinase activity (% control) (IRAK4): 95 % control | Kinase activity (% control) (ROCK-I): 93 % control | Kinase activity (% control) (Pim-1): 99 % control | Kinase activity (% control) (PI3 Kinase (p110b/p85a)): 97 % control | Kinase activity (% control) (JAK2): 111 % control | Kinase activity (% control) (GSK3β): 88 % control | Kinase activity (% control) (PDGFRβ): 99 % control | Kinase activity (% control) (CK1γ1): 98 % control | Kinase activity (% control) (Rse): 92 % control | Kinase activity (% control) (Fyn): 97 % control | Kinase activity (% control) (PRAK): 79 % control
SMILES: Cc1ccc(-c2cc3ccccc3c(N)n2)cc1 [FX-9, 3-(p-Tolyl)isoquinolin-1-amine]
cellular morphology (light microscopy) (CEM cells [1]): Extensive cytoplasmic vacuolization, karyopyknosis, and karyolysis | IC50 (SEM cells [2]; Homo sapiens, read-out: IC50 based on proliferation): 1460 ± 10 nM | Proliferation compared to control cells (=100%) (SEM cells [2]; SEM, 0.5 μM): 69.5% | viability at 5 µM (Jurkat cells): 10.4% | viability at 10 µM (Jurkat cells): 13.6% | Apoptosis (total of early apoptotic and late apoptotic and necrotic cells) (SEM cells [3]): 75.9% | Apoptosis (total of early apoptotic and late apoptotic and necrotic cells) (CEM cells [4]): 90.4% | cellular morphology (light microscopy) (RS4;11 cells; RS4;11, 1.0 μM): increased amount of vacuoles and karyopyknosis | cellular morphology (light microscopy) (RS4;11 cells; RS4;11, 2.5 μM): Extensive cytoplasmic vacuolization, karyopyknosis, and karyolysis
